Source: ChEMBL document CHEMBL3797089, “Morusin Induces TRAIL Sensitization by Regulating EGFR and DR5 in Human Glioblastoma Cells” (J Nat Prod, 2016)
Active and inactive are the calls of the source. The rule behind the calls is not given here.

Experiments:
U-87 MG [1] = experiment: Induction of DR5 expression in human U87MG cells after 24 hrs by Western blot analysis; format: functional, cell-based; conditions: U-87MG ATCC
How it was run: (§1)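 Cells exposed to a range of morusin concentrations for 24 h. Cell extracts immunoblotted for DR4, DR5, DcR1 and DcR2, with β-actin as internal control and HRP-conjugated secondary antibodies (1:5000).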

[2] = Reduction of PDGFR expression in human U87MG cells at 25 uM after 24 hrs by Western blot analysis; format: functional, cell-based; conditions: U-87MG ATCC
How it was run: (§2)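 LN18, U87MG, T98G, U251MG and U373MG glioblastoma cells were exposed to morusin for 24 h. Cells were maintained in DMEM, MEM or RPMI with 10% FBS at 37 °C and 5% CO2. Whole-cell lysates were Western blotted for receptor proteins, with β-actin as internal control.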

[3] = Stability in human U87MG cells assessed as compound remaining at 10 uM after 24 hrs; format: ADME, cell-based, U-87MG ATCC; conditions: read-out: Stability
[4] = Reduction of PDGFR expression in human U373MG cells at 25 uM after 24 hrs by Western blot analysis; format: functional, cell-based; conditions: U-373MG ATCC; how it was run: as §2
[5] = Reduction of XIAP mRNA expression in human U87MG cells at 25 uM by RT-qPCR analysis; format: functional, cell-based; conditions: U-87MG ATCC, TDE = time-dependent effect
How it was run: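 U87MG cells were exposed to 25 μM morusin over a time course. Total RNA (1 μg) was reverse transcribed, and XIAP and survivin transcripts were measured by RT-qPCR against GAPDH. Results are mean ± SD from at least three independent experiments.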

U-87 MG [6] = experiment: Induction of DR5 expression in human U87MG cells at 25 uM after 24 hrs by FITC-conjugated flow cytometric analysis; format: functional, cell-based; conditions: U-87MG ATCC
How it was run: (§3)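 Cells given 25 μM morusin for 24 h, then stained on ice for 30 min with 0.5 μg/mL FITC-conjugated anti-DR4, anti-DR5 or isotype IgG in FACS buffer. Surface expression read by flow cytometry.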

T98G [7] = experiment: Induction of apoptosis in human T98G cells assessed as increase in cleaved caspase 8 levels at 2.5 uM after 24 hrs by Western blot analysis in presence of TRAIL; format: functional, cell-based
How it was run: (§4)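 U87MG and T98G given TRAIL 25 ng/mL plus morusin 2.5 μM together for 24 h; single-agent arms used TRAIL 50 ng/mL or morusin 5 μM. Lysates immunoblotted for cleaved caspase 3, 8, 9 and cleaved PARP, with β-actin as internal control.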

U-87 MG [8] = experiment: Induction of DR5 mRNA expression in human U87MG cells at 25 uM after 24 hrs by RT-qPCR analysis; format: functional, cell-based; conditions: U-87MG ATCC
How it was run: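 U87MG held at 25 μM morusin for the times indicated. Total RNA extracted; 1 μg reverse transcribed; DR5 mRNA measured by RT-qPCR against GAPDH. Mean ± SD.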

U373 MG [9] = experiment: Induction of DR5 expression in human U373MG cells at 25 uM by Western blot analysis; format: functional, cell-based; conditions: U-373MG ATCC, TDE = time-dependent effect
How it was run: (§5)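 Time course: U87MG and U373MG cells held at 25 μM morusin for the times indicated. Extracts immunoblotted (cIAP1 or DR5), with β-actin as loading control.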

U-87 MG [10] = experiment: Effect on cIAP1 expression in human U87MG cells at 12 to 25 uM after 24 hrs by Western blot analysis; format: functional, cell-based; conditions: U-87MG ATCC
How it was run: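 U87MG and U373MG exposed to a range of morusin concentrations for 24 h. Whole-cell extracts immunoblotted for cIAP1, with β-actin as internal control.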

[11] = Cytotoxicity against human U138MG cells assessed as reduction in cell viability after 24 hrs by MTT assay; format: functional, cell-based; conditions: U138-MG
How it was run: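 Seeded 3–5 × 10^3 cells/well, treated the next day with a range of morusin (DMSO stock) for 24 h, 37 °C, 5% CO2. Then fresh medium with 1 mg/mL MTT for 2 h at 37 °C, lysis buffer overnight at 37 °C, OD 570 nm. Mean ± SD from at least three independent experiments in triplicate.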

T98G [12] = experiment: Reduction of EGFR expression in human T98G cells at 25 uM after 24 hrs by Western blot analysis; format: functional, cell-based; how it was run: as §2
U-251 = experiment: Effect on DcR2 expression in human U251MG cells upto 25 uM after 24 hrs by Western blot analysis; format: functional, cell-based; how it was run: as §1
U-87 MG [13] = experiment: Effect on DcR2 expression in human U87MG cells upto 25 uM after 24 hrs by Western blot analysis; format: functional, cell-based; conditions: U-87MG ATCC; how it was run: as §1
U373 MG [14] = experiment: Effect on cIAP1 expression in human U373MG cells at 25 uM after 3 to 18 hrs by Western blot analysis; format: functional, cell-based; conditions: U-373MG ATCC; how it was run: as §5
LN-18 = experiment: Induction of DR5 expression in human LN18 cells after 24 hrs by Western blot analysis; format: functional, cell-based; how it was run: as §1
T98G [15] = experiment: Induction of apoptosis in human T98G cells assessed as increase in cleaved caspase 3 levels at 2.5 uM after 24 hrs by Western blot analysis in presence of TRAIL; format: functional, cell-based; how it was run: as §4
[16] = Reduction of EGFR expression in human LN18 cells at 25 uM after 24 hrs by Western blot analysis; format: functional, cell-based; conditions: LN-18; how it was run: as §2
U-87 MG [17] = experiment: Induction of apoptosis in human U87MG cells assessed as increase in cleaved caspase 9 levels at 2.5 uM after 24 hrs by Western blot analysis in presence of TRAIL; format: functional, cell-based; conditions: U-87MG ATCC; how it was run: as §4
[18] = Reduction of XIAP expression in human U373MG cells at 25 uM by Western blot analysis; format: functional, cell-based; conditions: U-373MG ATCC, TDE = time-dependent effect
How it was run: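 Time course: U87MG and U373MG cells were exposed to 25 μM morusin for the indicated times. Whole-cell extracts were Western blotted, with β-actin as internal control.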

[19] = Cytotoxicity against human U87MG cells assessed as cell death after 24 hrs by MTT assay in presence of TRAIL; format: functional, U-87MG ATCC
How it was run: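 U87MG cells (MEM, 10% FBS) were seeded at (3−5) × 10^3 cells/well and treated 1 day later with TRAIL at 100 ng/mL plus graded test compound for 24 h. Fresh medium with 1 mg/mL MTT was added for 2 h at 37 °C, then lysis buffer overnight at 37 °C, and OD was read at 570 nm. Data are mean ± SD from ≥3 independent experiments in triplicate.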

U373 MG [20] = experiment: Effect on DR4 expression in human U373MG cells upto 25 uM after 24 hrs by Western blot analysis; format: functional, cell-based; conditions: U-373MG ATCC; how it was run: as §1
[21] = Reduction of PDGFR expression in human LN18 cells at 25 uM after 24 hrs by Western blot analysis; format: functional, cell-based; conditions: LN-18; how it was run: as §2
[22] = Cytotoxicity against human U87MG cells assessed as reduction in cell viability measured up to 20 uM after 24 hrs by MTT assay in presence of TRAIL; format: functional, U-87MG ATCC
How it was run: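 MTT viability. 3–5 × 10^3 cells/well, treated the next day with TRAIL 100 ng/mL plus increasing morusin concentrations for 24 h. 1 mg/mL MTT for 2 h at 37 °C, lysis overnight, OD 570 nm. Living-cell fractions were used for combination index analysis. Mean ± SD, at least three independent experiments.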

U-87 MG [23] = experiment: Effect on cIAP1 expression in human U87MG cells at 25uM after 3 to 18 hrs by Western blot analysis; format: functional, cell-based; conditions: U-87MG ATCC; how it was run: as §5
U373 MG [24] = experiment: Induction of DR4 expression in human U373MG cells at 25 uM after 24 hrs by FITC-conjugated flow cytometric analysis; format: functional, cell-based; conditions: U-373MG ATCC; how it was run: as §3

With `CC(C)=CCc1c(-c2ccc(O)cc2O)oc2c3c(cc(O)c2c1=O)OC(C)(C)C=C3` [MORUSIN] the Activity (U-87 MG [1]) was “Dose-dependent effect”, the Activity [2] was “Active” and the remaining at 24 h, 10 µM [3] was over 94%. For the same molecule, the Activity [4] was “Active”, the Activity [5] was “tde” and the Activity (U-87 MG [6]) was “Active”. The Activity (T98G [7]) was “Active”, the Activity (U-87 MG [8]) was “Active” and the Activity (U373 MG [9]) was “tde”. For the same molecule, the Activity (U-87 MG [10]) was “inactive”, the IC50 [11] was 24 µM and the Activity (T98G [12]) was “Active”. For the same molecule, the Activity (U-251) was “inactive”, the Activity (U-87 MG [13]) was “inactive” and the Activity (U373 MG [14]) was “inactive”. For the same molecule, the Activity (LN-18) was “Dose-dependent effect”, the Activity (T98G [15]) was “Active” and the Activity [16] was “Active”. For the same molecule, the Activity (U-87 MG [17]) was “Active”, the inhibition [18] was “tde” and the Activity [19] was 29%. For the same molecule, the Activity (U373 MG [20]) was “inactive”, the Activity [21] was “Active” and the CI [22] was under 0.8. The Activity (U-87 MG [23]) was “inactive” and the Activity (U373 MG [24]) was “inactive”.
